Experimental data reported in ChEMBL document CHEMBL4673367, “N-Benzyl-linoleamide, a Constituent of Lepidium meyenii (Maca), Is an Orally Bioavailable Soluble Epoxide Hydrolase Inhibitor That Alleviates Inflammatory Pain” (J Nat Prod, 2020).
Calls of active or inactive are those of the source.

Key:
[1] = target: T1, Bifunctional epoxide hydrolase 2 (Rattus norvegicus, UniProt P80299); assay: Inhibition of recombinant rat sEH expressed in baculovirus expression system using MNPC as substrate by fluorescence-based assay
T1 sequence (P80299 whole entry): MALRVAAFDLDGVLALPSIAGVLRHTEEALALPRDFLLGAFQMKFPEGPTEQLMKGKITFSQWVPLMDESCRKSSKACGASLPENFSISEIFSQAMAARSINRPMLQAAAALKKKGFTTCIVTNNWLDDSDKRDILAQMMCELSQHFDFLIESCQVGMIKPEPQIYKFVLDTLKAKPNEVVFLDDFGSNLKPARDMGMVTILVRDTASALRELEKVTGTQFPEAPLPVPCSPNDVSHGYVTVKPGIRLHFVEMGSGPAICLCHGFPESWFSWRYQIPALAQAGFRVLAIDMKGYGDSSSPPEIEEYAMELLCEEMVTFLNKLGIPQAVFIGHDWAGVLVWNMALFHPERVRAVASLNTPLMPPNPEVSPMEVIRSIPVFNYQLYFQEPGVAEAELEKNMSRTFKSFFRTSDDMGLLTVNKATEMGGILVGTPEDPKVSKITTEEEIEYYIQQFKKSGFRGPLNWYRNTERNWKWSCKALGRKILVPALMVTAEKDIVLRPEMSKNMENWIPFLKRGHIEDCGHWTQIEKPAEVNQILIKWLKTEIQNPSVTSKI
Procedure, shortened: (§1)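 Recombinant human, mouse or rat sEH tested with serial dilutions of inhibitor in 96-well format. MNPC substrate at 5 μM final. Fluorescent 6-methoxynaphthaldehyde product read at ex 330 / em 465 nm. IC50 derived from these readings.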

[2] = target: T2, Bifunctional epoxide hydrolase 2 (Mus musculus, UniProt P34914); assay: Inhibition of recombinant mouse sEH expressed in baculovirus expression system using MNPC as substrate by fluorescence-based assay; procedure, shortened: as §1
T2 sequence (P34914 whole entry): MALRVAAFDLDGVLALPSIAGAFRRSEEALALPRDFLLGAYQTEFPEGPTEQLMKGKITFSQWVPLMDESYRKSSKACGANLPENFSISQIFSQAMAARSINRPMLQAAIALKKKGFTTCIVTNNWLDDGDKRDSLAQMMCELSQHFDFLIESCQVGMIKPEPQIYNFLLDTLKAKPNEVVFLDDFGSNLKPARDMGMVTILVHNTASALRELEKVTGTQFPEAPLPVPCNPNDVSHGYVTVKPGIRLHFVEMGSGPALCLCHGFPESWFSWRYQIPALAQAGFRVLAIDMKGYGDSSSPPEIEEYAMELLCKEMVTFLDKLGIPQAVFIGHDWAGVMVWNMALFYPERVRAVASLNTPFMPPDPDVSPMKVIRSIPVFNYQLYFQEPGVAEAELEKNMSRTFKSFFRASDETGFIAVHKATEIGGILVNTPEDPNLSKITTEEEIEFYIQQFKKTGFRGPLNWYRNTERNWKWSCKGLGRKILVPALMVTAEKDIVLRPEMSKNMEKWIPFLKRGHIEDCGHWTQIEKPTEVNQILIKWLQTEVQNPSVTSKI

[3] = target: T3, Bifunctional epoxide hydrolase 2 (Homo sapiens, UniProt P34913); assay: Inhibition of recombinant human sEH expressed in baculovirus expression system using MNPC as substrate by fluorescence-based assay; procedure, shortened: as §1
T3 sequence (P34913 whole entry): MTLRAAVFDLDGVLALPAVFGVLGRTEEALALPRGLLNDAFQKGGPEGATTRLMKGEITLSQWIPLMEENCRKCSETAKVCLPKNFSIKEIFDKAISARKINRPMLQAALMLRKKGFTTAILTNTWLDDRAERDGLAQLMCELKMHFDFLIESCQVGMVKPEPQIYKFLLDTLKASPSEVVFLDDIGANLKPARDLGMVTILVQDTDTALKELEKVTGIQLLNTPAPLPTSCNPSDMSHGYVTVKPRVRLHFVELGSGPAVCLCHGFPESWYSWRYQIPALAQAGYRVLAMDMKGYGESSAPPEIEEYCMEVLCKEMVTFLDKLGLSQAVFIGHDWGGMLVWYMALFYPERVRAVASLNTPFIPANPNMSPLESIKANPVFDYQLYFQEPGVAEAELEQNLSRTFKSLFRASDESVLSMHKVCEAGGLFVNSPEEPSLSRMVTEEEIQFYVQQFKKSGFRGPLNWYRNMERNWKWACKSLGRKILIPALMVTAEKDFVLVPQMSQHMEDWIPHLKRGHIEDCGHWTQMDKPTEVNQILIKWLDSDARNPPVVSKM

[4] = Half life in Sprague-Dawley rat at 100 mg/kg, po measured up to 96 hrs by LC/MS/MS analysis; assay type: ADME, organism-based; conditions: in vivo
Procedure, shortened: (§2)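 Male SD rats (8 weeks, 250–300 g, n=4/group) given a single oral gavage of 100 mg/kg in 100% NEOBEE 1053. Plasma concentrations followed over a 96-h time course. Blood processed and quantified by an earlier reported method. Parameters reported as mean ± SEM.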

[5] = AUC in Sprague-Dawley rat at 100 mg/kg, po measured up to 96 hrs by LC/MS/MS analysis; assay type: ADME, organism-based; parameters: route oral, dose 100 mg/kg, time <=96; conditions: in vivo; procedure, shortened: as §2
Rattus norvegicus = assay: Antinociceptive activity against LPS-induced inflammatory pain Sprague-Dawley rat model assessed as increase in paw withdrawal threshold at 100 mg/kg, po measured up to 6 hrs by von Frey assay; assay type: functional, organism-based; conditions: time hrs <=6
Procedure, shortened: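 Male SD rats, n=4/group, randomized and blinded. Baseline von Frey mechanical withdrawal thresholds taken before dosing. Oral gavage of 100 mg/kg in 1 mL 100% NEOBEE 1053 (vehicle control alongside). Immediately after, 50 μL of 0.2 μg/mL LPS in saline injected intraplantar into one hind paw. Ipsilateral thresholds measured 3–5 times per rat per time point over 6 h. Expressed as percent of baseline, group mean ± SEM.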

[6] = Cmax in Sprague-Dawley rat at 100 mg/kg, po measured up to 96 hrs by LC/MS/MS analysis; assay type: ADME, organism-based; parameters: route oral, dose 100 mg/kg, time <=96; conditions: in vivo; procedure, shortened: as §2
[7] = Tmax in Sprague-Dawley rat at 100 mg/kg, po measured up to 96 hrs by LC/MS/MS analysis; assay type: ADME, organism-based; conditions: in vivo; procedure, shortened: as §2

| IC50 [1] | IC50 [2] | IC50 [3] | t1/2 [4] | AUC [5] | Cmax [6] | Tmax [7] | SMILES | Activity (Rattus norvegicus) |
| --- | --- | --- | --- | --- | --- | --- | --- | --- |
| 370 nM | 422 nM | 524 nM | – | – | – | – | CCCCCCCCCCCCCCCC(=O)NCc1ccccc1 | – |
| 33 nM | 91 nM | – | – | – | – | – | CCCCC/C=C\C/C=C\CCCCCCCC(=O)NCCc1ccccc1 | – |
| 15 nM | 39 nM | 15 nM | – | – | – | – | CC/C=C\C/C=C\C/C=C\CCCCCCCC(=O)NCCc1ccccc1 | – |
| 198 nM | 265 nM | 893 nM | – | – | – | – | CCCCCCCC/C=C\CCCCCCCC(=O)NCc1ccccc1 | – |
| 28700 nM | 89900 nM | 16100 nM | – | – | – | – | CCCCCCCCCCCCCCCCCC(=O)NCc1cccc(OC)c1 | – |
| 41 nM | 44 nM | 155 nM | 9 h | 3.69 µM·h | 519 nM | 3 h | CCCCC/C=C\C/C=C\CCCCCCCC(=O)NCc1ccccc1 | Active |
| 35800 nM | 59600 nM | > 100000 nM | – | – | – | – | CCCCCCCCCCCCCCCCCC(=O)NCc1ccccc1 | – |
| 84 nM | 126 nM | 241 nM | – | – | – | – | CCCCCCCC/C=C\CCCCCCCC(=O)NCc1cccc(OC)c1 | – |
| 23 nM | 28 nM | 134 nM | 14.6 h | 0.723 µM·h | 54 nM | 6 h | CC/C=C\C/C=C\C/C=C\CCCCCCCC(=O)NCc1ccccc1 | inactive |
| 15900 nM | > 100000 nM | 7060 nM | – | – | – | – | CCCCCCCCCCCCCCCC(=O)NCc1ccc(OC)c(OC)c1 | – |
| 9.3 nM | 27 nM | 76 nM | – | – | – | – | CC/C=C\C/C=C\C/C=C\CCCCCCCC(=O)NCc1cccc(OC)c1 | – |
| 90 nM | 122 nM | 84 nM | – | – | – | – | CC/C=C\C/C=C\C/C=C\CCCCCCCC(=O)NCc1ccc(OC)c(OC)c1 | – |
| 111 nM | 148 nM | 104 nM | – | – | – | – | CCCCC/C=C\C/C=C\CCCCCCCC(=O)NCc1ccc(OC)c(OC)c1 | – |
| 43 nM | 38 nM | 92 nM | – | – | – | – | CCCCC/C=C\C/C=C\CCCCCCCC(=O)NCc1cccc(OC)c1 | – |
| 113 nM | 159 nM | 235 nM | – | – | – | – | CCCCCCCCCCCCCCCC(=O)NCc1cccc(OC)c1 | – |

| SMILES | IC50 [1] | IC50 [2] | IC50 [3] | t1/2 [4] | AUC [5] | Cmax [6] | Tmax [7] | Activity (Rattus norvegicus) |
| --- | --- | --- | --- | --- | --- | --- | --- | --- |
| CC/C=C\C/C=C\C/C=C\C/C=C\C/C=C\CCCC(=O)NCc1cccc(OC)c1 | 18.6 nM | 49 nM | 63 nM | – | – | – | – | – |
| CC/C=C\C/C=C\C/C=C\C/C=C\C/C=C\CCCC(=O)NCc1ccccc1 | 29 nM | 43 nM | 111 nM | – | – | – | – | – |
| CCCCC/C=C\C/C=C\C/C=C\C/C=C\CCCC(=O)NCc1cccc(OC)c1 | 22 nM | 73 nM | 55 nM | – | – | – | – | – |
| CCCCC/C=C\C/C=C\C/C=C\C/C=C\CCCC(=O)NCc1ccccc1 | 40 nM | 50 nM | 123 nM | – | – | – | – | – |
